Bioassay records: PubChem, Johns Hopkins Ion Channel Center
The list is not random: actives were taken first. Their share in the collection is about 3.5%.
RGS4 block: human RGS4 inhibition; HEK293 M3R/RGS4 inducible, Fluo-4 calcium flux; stronger effect = higher value; triggered by carbachol at its EC20; 0.45% of 310,000 active; B-score at 10 µM;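 active = B-score, a plate-corrected calcium signal, over three deviations above library mean, with baseline fluorescence within five deviations of library mean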;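 also: RGS4 expression induced by doxycycline in cells with stable M3 receptor; B-score is computed from the integrated fluorescence ratio over baseline after carbachol; higher B-score means a larger calcium signal and so more RGS4 inhibition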
Target sequence (P49798 whole entry, looked up): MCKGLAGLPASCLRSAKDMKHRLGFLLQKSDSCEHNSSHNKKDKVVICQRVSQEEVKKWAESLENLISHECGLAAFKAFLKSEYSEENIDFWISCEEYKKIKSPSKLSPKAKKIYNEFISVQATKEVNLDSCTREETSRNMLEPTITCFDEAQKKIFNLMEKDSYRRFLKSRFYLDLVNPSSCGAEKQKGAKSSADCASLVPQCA
MrgX1 PAM: allosterically activates human MrgX1 receptor signaling | 0.63% of 310,000 active | B-score at 10 µM | AID 588675 | MrgX1-HEK293, Fluo-4 calcium flux, FDSS; stronger effect = higher value;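 active = plate-corrected calcium response at least 3 library SD above typical, normal starting fluorescence, not activating the receptor alone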;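 also: compound read alongside a low EC10 to EC30 dose of BAM8-22 agonist; peak minus trough fluorescence over baseline measured at the second addition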
MrgX1 ag: human MrgX1 receptor agonism, primary screen; Q96LB2; MrgX1-HEK293 cells, Fluo-4 calcium fluorescence, agonist mode; stronger effect = higher value; B-score at 10 µM; 0.44% of 310,000 active; AID 588627;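 active = calcium response B-score plate-corrected fluorescence ratio at least 3 library SD, with starting fluorescence B-score inside 5 SD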
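Assay system: stable human MrgX1 HEK293 cell line. Quantity: 15,000 cells per well. Schedule: cells plated overnight, dye loaded 0.5 h 37 °C, 0.5 h room temperature. Detection: Fluo-4 NW calcium-flux fluorescence, kinetic read. Read-out basis: peak-minus-minimum fluorescence over baseline, converted to B scores. Control set: positive and negative control wells on each plate.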
MrgX1 antag: human MrgX1 receptor antagonism, primary screen; AID 588676; Q96LB2; B-score at 10 µM; 1.3% of 310,000 active; MRGX1-HEK293 calcium flux, Fluo-4, BAM8-22 antagonism; stronger effect = lower value;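 active = calcium-response B-score plate-corrected more than 3 library SD below zero, starting fluorescence within 5 deviations, no agonist response on first addition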;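 also: peak minus trough fluorescence over baseline after final BAM8-22 challenge near maximal dose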
RGS4 pot: potentiators or activators of RGS4 | AID 463111 | HEK293 M3R/inducible RGS4, carbachol calcium flux Fluo4; stronger effect = lower value | B-score at 10 µM | 0.92% of 310,000 active;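 active = B-score of the integrated calcium signal more than 4 SD below the library mean, with starting fluorescence not abnormally high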;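 also: negative B-score means reduced calcium response which marks RGS4 activation or potentiation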
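Reagent: ECmax carbachol challenge; Test system: M3R-expressing HEK293 line, RGS4 induced by doxycycline; Schedule: overnight RGS4 induction, 30 min dye load 37 °C, 20 min compound RT; Detection: calcium dye Fluo4 fluorescence; Read-out: Agonist-evoked peak-minus-minimum fluorescence over baseline, integrated ratio, B score.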
RGS4 act valid: RGS4 activation, validation assay; 89% of 1,100 active; HEK293 M3R/RGS4 inducible, carbachol calcium flux Fluo4; shares compounds with RGS4 pot; inhibition, % at 10 µM; AID 602282;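 active = inhibition above 3 SD of the buffer control wells, cut at about 41% in these data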;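 also: signal is the integrated peak-minus-minimum Fluo4 fluorescence over baseline ratio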
RGS4 act ctr: RGS4 activator counter-screen hit in non-induced cells | shares compounds with RGS4 pot | HEK293 M3R non-induced RGS4, Fluo4 calcium flux; after carbachol challenge at its EC90 | inhibition, % at 10 µM | 82% of 1,100 active | AID 602283;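 active = inhibition exceeding 3 SD of buffer-only control wells, cut at about 26% in these data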;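 also: percent drop in integrated peak-minus-baseline over baseline Fluo4 ratio after carbachol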
An asterisk follows results filed as active; i = inactive; x = no result given.

SMILES	RGS4 block	MrgX1 PAM	MrgX1 ag	MrgX1 antag	RGS4 pot	RGS4 act valid	RGS4 act ctr
CCCc1ccc(-c2cc(C(=O)N3CCN(c4ccccn4)CC3)c3ccccc3n2)cc1	i	i	i	i	-12*	52*	0
CCOc1ccc(Cc2n[nH]c(=S)n2Cc2ccccc2)cc1	i	i	i	i	-8.8*	61*	84*
O=C(COc1ccc(Cl)cc1Cl)N/N=C/c1cccnc1	i	i	i	i	i	x	x
COc1ccc(S(=O)(=O)N2CCN(Cc3ccc4c(c3)OCO4)CC2)cc1	i	i	i	i	-11*	62*	84*
CCSc1nsc(NC(=O)Nc2ccc(F)cc2F)n1	i	i	i	i	i	x	x
CCC(C(=O)N1CCC(C(N)=O)CC1)n1nc(C)n2c(cc3occc32)c1=O (stereo not given)	i	i	i	i	i	x	x
CCc1c(C)nc2cc(-c3ccc(OC)c(OC)c3)nn2c1NCC1CC1	i	i	i	i	i	x	x
O=S(=O)(Nc1ccc(O)c2ccccc12)c1ccc(F)cc1	i	i	i	i	i	x	x
CCOc1ccc(-c2cc(C(=O)N3CCN(c4ccccn4)CC3)c3ccccc3n2)cc1	i	i	i	i	i	x	x
C[C@]12C(=O)N(c3ccc(C(F)(F)F)cc3)C(=O)N1[C@@H]1c3ccccc3OC[C@@H]1[C@H]2c1ccccc1	i	i	i	i	i	x	x
O=C1CCCN1CCCNCC(=O)N1c2ccccc2Sc2ccccc21	i	i	i	i	-9.4*	85*	55*
COc1cccc(CN2CCN(Cc3ccon3)CC2CCO)c1 (stereo not given)	i	i	i	i	i	x	x
COc1ccc(-c2nc3cnccn3c2NCc2ccccc2)cc1SC1CCCCC1	i	i	i	i	-11*	92*	86*
Cc1nc2ccccn2c1-c1csc(Nc2cccc(O)c2)n1	i	x	x	x	-8.4*	57*	0
CCCc1nc2ccccc2c(C(=O)OCC(=O)Nc2cccc(S(=O)(=O)N3CCOCC3)c2)c1CC	i	i	i	i	-8.9*	92*	92*
CCOC(=O)c1c(NC(C)=O)sc2c(OCCN(CC)CC)c(Br)ccc12	i	i	i	i	-10*	90*	39*
CC(=O)N1CCN(C(=O)CCc2cc(C(C)(C)C)c(O)c(C(C)(C)C)c2)CC1	i	i	i	i	i	x	x
CN(C)c1ccc(/C=N/n2c(-c3cccnc3)n[nH]c2=S)cc1	i	i	i	i	i	x	x
COc1ccc(CCN2C(=O)CS/C2=N\NC(=O)c2cccs2)cc1OC	i	i	i	i	i	x	x
Cc1nn(C)cc1S(=O)(=O)Nc1ccc(F)c(F)c1	i	i	i	i	i	x	x
COc1ccc(-c2nc(-c3ccc(O)cc3O)cs2)cc1OC	i	x	x	x	-11*	78*	51*
CC(C)NS(=O)(=O)c1ccc(NC(=O)C(C)Oc2ccc(C(=O)c3ccccc3)cc2)cc1 (stereo not given)	i	i	i	-8.6*	-7.7*	70*	74*
CCN(CC(=O)Nc1ccc(NC(C)=O)cc1)C(=O)c1cccc(-n2cccc2)c1	i	i	i	i	i	x	x
CN(C)C(CNC(=O)c1ccc(C2SCCS2)cc1)c1ccccc1 (stereo not given)	i	i	i	i	-10*	94*	80*
CC(C)c1ccc(CN2CCC(Oc3ccc(C(=O)N4CCCC4)cc3)CC2)cc1	i	i	i	i	-9.1*	92*	63*
O=C(c1ccc2c(=O)n3c(nc2c1)CCCCC3)N1CCN(C(c2ccccc2)c2ccccc2)CC1	i	i	i	i	-7.7*	93*	92*
Cc1ccc(C)c(S(=O)(=O)N2CCCC2CNC(=O)C(=O)NCCc2ccccc2)c1 (stereo not given)	i	i	i	i	-10*	80*	31*
